# Experimental data pooled from the literature.
# Lines come from different studies, so protocols differ.
# Target: Mitogen-activated protein kinase 11 (MAPK11, Homo sapiens, UniProt Q15759)
Structure (SMILES),assay,setting,measurement,result
Cc1ccc(NC(=O)c2ccc(C)c(C(F)(F)F)c2)cc1C#Cc1nn(C2CCC(O)CC2)c2ncnc(N)c12 (stereo not shown),cell-free assay,10 µM,remaining signal,-2%
Cc1noc([C@H]2C[C@@H](c3ccc(C(F)(F)F)cc3)CN(C(=O)N3CCS(=O)(=O)C3)C2)n1,"cell-free assay, competition with immobilised ligand",1 µM,remaining binding,100%
CNc1cccc2cc(C(=O)Nc3ccc(C(=O)O)cc3)c(=O)[nH]c12,"enzyme activity, inhibitor",10 µM,inhibition,-2.4%
CC(C)(C)c1nc(-c2cccc(NS(=O)(=O)c3c(F)cccc3F)c2F)c(-c2ccnc(N)n2)s1,"enzyme activity, inhibitor, radiometric",1 µM,remaining activity,104%
O=C1Nc2ccc(Cl)cc2C1=Cc1cc(Cl)c(O)c(Cl)c1,cell-free assay,0.5 µM,remaining signal,99.2%
CO[C@@H](C)c1c(Nc2ccc([C@@H](N(C)C(=O)C3CCS(=O)(=O)CC3)C(F)(F)F)cc2)cnc2cc(Cl)nn12,"cell-free assay, competition with immobilised ligand",1 µM,remaining binding,86%
Cn1c2c(c3ccc(Cl)c(Cl)c31)C(C#N)C(C)(C)NC2=O (stereo not shown),"thermal stability, DSF",10 µM,ΔTm,0.8 °C
O=C(O)[C@H]1[C@H](Cn2nnc3ccccc3c2=O)CC[C@@H]1C(=O)c1ccc(OCCC2CCOCC2)cc1,"cell-free assay, competition with immobilised ligand",1 µM,remaining binding,78%
Nc1nc(Nc2ccccc2)sc1C(=O)c1c(F)cccc1F,"enzyme activity, inhibitor",10 µM,remaining activity,12%
COc1cc(Nc2cnc(C#N)c(O[C@H](C)CN(C)C)n2)ncc1-c1cnn(C)c1,"enzyme activity, inhibitor, radiometric",10 µM,remaining activity,92%
FC(F)c1nc2ccccc2n1-c1nc(N2CCOCC2)nc(N2CCOCC2)n1,"enzyme activity, inhibitor",10 µM,remaining activity,95%
Cc1ccc(Nc2nccc(N(C)c3ccc4c(C)n(C)nc4c3)n2)cc1S(N)(=O)=O,"enzyme activity, inhibitor",0.3 µM,inhibition,-6%
CCCCNc1ncc2c(-c3ccc(F)cc3)nn(C[C@H]3CC[C@H](N)CC3)c2n1,"target engagement in cells, inhibitor, chemoproteomics",20 mM,inhibition,36.9%
O=C(Nc1cnn(-c2csc(C(=O)NC3COC3)c2)c1)Nc1c(F)cccc1Cl,"enzyme activity, inhibitor",5 µM,remaining activity,91.7%
O=C(N1CCS(=O)(=O)CC1)N1C[C@H](c2ccc(OC(F)(F)F)cc2)C[C@H](c2nc(C3CC3)no2)C1,"cell-free assay, competition with immobilised ligand",1 µM,remaining binding,100%
CC(C)(O)[C@H]1CC[C@H](Nc2ccc3ncc(-c4cccc(C(F)(F)F)c4)n3n2)CC1,"enzyme activity, inhibitor",1 µM,remaining activity,103%
CN([C@@H]1CCc2c(CC(=O)O)c3cc(S(C)(=O)=O)ccc3n2C1)S(=O)(=O)c1ccc(F)cc1,"cell-free assay, competition with immobilised ligand",1 µM,remaining binding,83%
N#CCCc1ccc2c(c1)-c1[nH]c3ccc([N+](=O)[O-])cc3c1CC(=O)N2,cell-free assay,0.5 µM,remaining signal,101%
NS(=O)(=O)c1cc(NC(=O)Cc2ccccc2)ccc1Oc1cccc(Cl)c1,"cell-free assay, competition with immobilised ligand",1 µM,remaining binding,100%
Cn1c2c(c3ccc(Cl)c(Cl)c31)C(C#N)C1(CCCC1)NC2=O (stereo not shown),"thermal stability, DSF",10 µM,ΔTm,0.9 °C
Cc1cc(-n2nc(Cc3cc(F)cc(C(F)(F)F)c3)nc2C)ccc1C(N)=O,"cell-free assay, competition with immobilised ligand",1 µM,remaining binding,90%
Cn1c2c(Cl)c(Cl)ccc2c2cc(N)[nH]c(=O)c21,"thermal stability, DSF",10 µM,ΔTm,1.8 °C
